In ChEMBL document CHEMBL3352045, “Ionic liquid catalyzed synthesis of 2-(indole-3-yl)-thiochroman-4-ones and their novel antifungal activities” (2015):
Converted amounts (≈) assume the structure as drawn.

Assays:
Format in all cases: functional
[1] = tested on: Candida albicans; test: Antifungal activity against Candida albicans after 2 to 7 days by serial plate dilution method
In short: (§1)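 Compounds dissolved as DMSO stocks and serially diluted in RPMI 1640 buffered with MOPS, giving final concentrations of 128–0.25. Individual fungal inoculum added to each well. Incubated in triplicate at 37 °C for 2–7 days. MIC read as the lowest concentration with no visible growth. Amphotericin B and fluconazole served as positive controls.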

[2] = tested on: Cryptococcus neoformans; test: Antifungal activity against Cryptococcus neoformans after 2 to 7 days by serial plate dilution method; in short: as §1
[3] = tested on: Mucor racemosus; test: Antifungal activity against Mucor racemosus after 2 to 7 days by serial plate dilution method
[4] = tested on: Nannizzia gypsea; test: Antifungal activity against Microsporum gypseum after 2 to 7 days by serial plate dilution method; in short: as §1
[5] = tested on: Epidermophyton floccosum; test: Antifungal activity against Epidermophyton floccosum after 2 to 7 days by serial plate dilution method; in short: as §1

Compound	MIC [1]	MIC [2]	MIC [3]	MIC [4]	MIC [5]
O=C1CC(c2c[nH]c3ccc(Cl)cc23)Sc2c(F)cccc21 (stereo not given)	32 µg/mL (≈ 96.4 µM)	4 µg/mL (≈ 12.1 µM)	8 µg/mL (≈ 24.1 µM)	8 µg/mL (≈ 24.1 µM)	4 µg/mL (≈ 12.1 µM)
O=C1CC(c2c[nH]c3ccc(Cl)cc23)Sc2ccc(Cl)cc21 (stereo not given)	64 µg/mL (≈ 184 µM)	4 µg/mL (≈ 11.5 µM)	8 µg/mL (≈ 23 µM)	16 µg/mL (≈ 45.9 µM)	8 µg/mL (≈ 23 µM)
O=C1CC(c2c[nH]c3ccccc23)Sc2ccc(Cl)cc21 (stereo not given)	64 µg/mL (≈ 204 µM)	32 µg/mL (≈ 102 µM)	64 µg/mL (≈ 204 µM)	64 µg/mL (≈ 204 µM)	32 µg/mL (≈ 102 µM)
O=C1CC(c2c[nH]c3ccccc23)Sc2c(F)cccc21 (stereo not given)	32 µg/mL (≈ 108 µM)	16 µg/mL (≈ 53.8 µM)	32 µg/mL (≈ 108 µM)	8 µg/mL (≈ 26.9 µM)	8 µg/mL (≈ 26.9 µM)
C[C@@H]1[C@H](O)[C@@H](C)/C=C/C=C/C=C/C=C/C=C/C=C/C=C/[C@H](O[C@@H]2O[C@H](C)[C@@H](O)[C@H](N)[C@@H]2O)C[C@@H]2O[C@](O)(C[C@@H](O)C[C@@H](O)[C@H](O)CC[C@@H](O)C[C@@H](O)CC(=O)O[C@H]1C)C[C@H](O)[C@H]2C(=O)O [AMPHOTERICIN B]	2 µg/mL (≈ 2.16 µM)	4 µg/mL (≈ 4.33 µM)	4 µg/mL (≈ 4.33 µM)	2 µg/mL (≈ 2.16 µM)	2 µg/mL (≈ 2.16 µM)
Cc1cc(C)c2c(c1)C(=O)CC(c1c[nH]c3ccc(Cl)cc13)S2 (stereo not given)	32 µg/mL (≈ 93.6 µM)	16 µg/mL (≈ 46.8 µM)	32 µg/mL (≈ 93.6 µM)	16 µg/mL (≈ 46.8 µM)	16 µg/mL (≈ 46.8 µM)
Cc1cc2c(cc1F)SC(c1c[nH]c3ccccc13)CC2=O (stereo not given)	> 128 µg/mL	64 µg/mL (≈ 206 µM)	128 µg/mL (≈ 411 µM)	64 µg/mL (≈ 206 µM)	64 µg/mL (≈ 206 µM)
Cc1ccc2c(c1)C(=O)CC(c1c[nH]c3ccccc13)S2 (stereo not given)	128 µg/mL (≈ 436 µM)	32 µg/mL (≈ 109 µM)	128 µg/mL (≈ 436 µM)	> 128 µg/mL	> 128 µg/mL
O=C1CC(c2c[nH]c3ccc(O)cc23)Sc2c(F)cccc21 (stereo not given)	16 µg/mL (≈ 51.1 µM)	8 µg/mL (≈ 25.5 µM)	16 µg/mL (≈ 51.1 µM)	16 µg/mL (≈ 51.1 µM)	4 µg/mL (≈ 12.8 µM)
Cn1cc(C2CC(=O)c3cc(Cl)ccc3S2)c2ccccc21 (stereo not given)	64 µg/mL (≈ 195 µM)	128 µg/mL (≈ 390 µM)	32 µg/mL (≈ 97.6 µM)	128 µg/mL (≈ 390 µM)	128 µg/mL (≈ 390 µM)
OC(Cn1cncn1)(Cn1cncn1)c1ccc(F)cc1F [FLUCONAZOLE]	32 µg/mL (≈ 104 µM)	8 µg/mL (≈ 26.1 µM)	32 µg/mL (≈ 104 µM)	64 µg/mL (≈ 209 µM)	32 µg/mL (≈ 104 µM)
O=C1CC(c2c[nH]c3ccccc23)Sc2ccc(F)cc21 (stereo not given)	128 µg/mL (≈ 430 µM)	64 µg/mL (≈ 215 µM)	32 µg/mL (≈ 108 µM)	32 µg/mL (≈ 108 µM)	32 µg/mL (≈ 108 µM)
Cc1cc(C)c2c(c1)C(=O)CC(c1c[nH]c3ccccc13)S2 (stereo not given)	64 µg/mL (≈ 208 µM)	32 µg/mL (≈ 104 µM)	128 µg/mL (≈ 416 µM)	64 µg/mL (≈ 208 µM)	128 µg/mL (≈ 416 µM)
Cc1cccc2c1SC(c1c[nH]c3ccccc13)CC2=O (stereo not given)	64 µg/mL (≈ 218 µM)	64 µg/mL (≈ 218 µM)	64 µg/mL (≈ 218 µM)	64 µg/mL (≈ 218 µM)	128 µg/mL (≈ 436 µM)
Cn1cc(C2CC(=O)c3cccc(Cl)c3S2)c2ccccc21 (stereo not given)	32 µg/mL (≈ 97.6 µM)	64 µg/mL (≈ 195 µM)	32 µg/mL (≈ 97.6 µM)	32 µg/mL (≈ 97.6 µM)	32 µg/mL (≈ 97.6 µM)
Cc1cccc2c1SC(c1cn(C)c3ccccc13)CC2=O (stereo not given)	128 µg/mL (≈ 416 µM)	32 µg/mL (≈ 104 µM)	64 µg/mL (≈ 208 µM)	32 µg/mL (≈ 104 µM)	64 µg/mL (≈ 208 µM)
Cc1cc(C)c2c(c1)C(=O)CC(c1c[nH]c3ccc(O)cc13)S2 (stereo not given)	64 µg/mL (≈ 198 µM)	16 µg/mL (≈ 49.5 µM)	32 µg/mL (≈ 98.9 µM)	16 µg/mL (≈ 49.5 µM)	16 µg/mL (≈ 49.5 µM)
